From PubChem
An excerpt weighted towards active compounds, which were near 2.4% of everything screened.
ROMK mod = ROMK potassium channel modulators, primary screen, cell-based, thallium flux, MLSMR library. ATP-sensitive inward rectifier potassium channel 1 (Homo sapiens), P48048. Tet-inducible ROMK, thallium flux fluorescence; actives lie on both sides. hit rate 2% among 130,000. AID 1918, 2009. B-score at 10 µM;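 active = signal ratio slope over the read window, or its plate-corrected B-score, at least 3 SD from the plate mean, either direction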;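 also: B-score of the F/F0 ratio slope over 7 to 12 s after thallium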
Target sequence (P48048 whole entry, looked up): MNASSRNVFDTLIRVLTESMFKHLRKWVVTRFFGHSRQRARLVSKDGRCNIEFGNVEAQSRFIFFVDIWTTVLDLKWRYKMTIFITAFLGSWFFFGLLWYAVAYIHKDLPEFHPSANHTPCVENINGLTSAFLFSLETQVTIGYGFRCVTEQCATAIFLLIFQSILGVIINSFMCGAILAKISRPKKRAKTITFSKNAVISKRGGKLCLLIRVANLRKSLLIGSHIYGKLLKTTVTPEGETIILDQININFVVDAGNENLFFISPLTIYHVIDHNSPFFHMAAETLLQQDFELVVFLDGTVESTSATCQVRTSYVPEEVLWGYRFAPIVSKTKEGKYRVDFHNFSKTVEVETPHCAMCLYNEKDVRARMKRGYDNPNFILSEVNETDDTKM
MT stabilize HCS = microtubule stabilizers in HeLa cells, primary screen, imaging, high-content imaging | HeLa tubulin immunostaining HCS, 24 h; share of cells brighter than vehicle mean+2SD | % tubulin-high responders, % at 10 µM | hit rate 0.83% among 200,000;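 active = plate Z-score above 3 for both tubulin-high and condensed-nucleus cell shares, with cell loss under 80%, at 10 µM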;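 also: anti alpha tubulin signal scored within the nucleus-defined area of each cell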
b-catenin transl = modulators of beta-catenin nuclear translocation, primary screen, imaging, HeLa cells, immunofluorescence, high-content; hit rate 0.3% among 190,000; nuclear translocation activity, % at 5 µM;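 active = nuclear translocation activity above 50% at 5 µM, with a well cell count of 50 or more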;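 also: per-cell ratio of nuclear to cytoplasmic median beta-catenin stain intensity; plate controls were DMSO negative control for no effect and GSK-3 inhibitor IX positive control for full effect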
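Test system: HeLa cells, endogenous beta-catenin; Compound: single 5 µM dose plus 0.02–20 µM confirmation series; Times: compound exposure 24 h at 37°C; Signal: fluorescence imaging of beta-catenin antibody stain plus DAPI; Read-out: % activation, nuclear-to-cytoplasmic median beta-catenin signal ratio per cell.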
Insulin prom inh = inhibitors of insulin promoter-driven GFP, primary screen, imaging, TRM-6 cells (human fetal islet line), eGFP reporter, cell count | reporter expression induced with tamoxifen | inhibition, % at 2 µM | hit rate 0.9% among 130,000;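 active = inhibition above the mean plus 3 SD, with well images judged a real hit on visual review, cut at about 60% in these data, passing the limit was not always enough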
HSV augment = enhancers of HSV replication in host cells, fold increase, host cell viability; HSV replication augmentation in cells; maximum fold increase; hit rate 0.005% among 220,000; AID 1956, 2009; in the data active = maximum fold increase above about 1.5; tested in PC3 cells
ROMK retest = ROMK channel modulator hit retest, confirmation, cell-based, thallium flux, duplicate, resupplied hits | shares compounds with ROMK mod | fluorescence ratio; stronger effect = lower value | normalized thallium flux (F/F0 slope) at 10 µM | hit rate 54% among 3,000 | AID 1917, 2009;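 active = Flux at 10 µM at least 3 SD below or above vehicle control mean in one or both replicates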
* hit, by the source's call.

How did Cc1ccc(C(=O)Nc2ccnc(-c3cccnc3)n2)cc1 do in these assays?
ROMK mod: 4.57*; MT stabilize HCS: 0.9; b-catenin transl: -0.7; Insulin prom inh: 27.8; HSV augment: inactive; ROMK retest: 0.111*

How did Cc1ccc(-n2cc(CNC(C)c3cnn(C)c3C)c(-c3ccc(F)cc3)n2)cc1 (stereo unspecified) do in these assays?
ROMK mod: -4.09*; MT stabilize HCS: 3.0; b-catenin transl: -0.8; HSV augment: inactive; ROMK retest: 0.0542*

What do the screens show for `CC(C)CC(NC(=O)c1ccccc1)C(=O)N/N=C/c1ccco1` (stereo unspecified)?
ROMK mod: 0.956; MT stabilize HCS: 2.3; Insulin prom inh: -6.7; HSV augment: inactive; ROMK retest: 0.0856

Results for O=C(Nc1ccc(F)cc1)Nc1ccc(NC(=O)c2ccccc2O)cc1 ?
ROMK mod: -11*; b-catenin transl: 0.4; HSV augment: inactive; ROMK retest: 0.0787

What do the screens show for `CCOCCCNC(=O)/C(C#N)=C/c1ccccc1F`?
ROMK mod: -3.85*; MT stabilize HCS: 2.7; b-catenin transl: -0.8; HSV augment: inactive; ROMK retest: 0.0516*

Results for CNC(=O)COC(=O)/C=C/c1cccc(F)c1 ?
MT stabilize HCS: 3.7; b-catenin transl: -0.4; Insulin prom inh: 35.7; HSV augment: inactive

Results for O=C(Nc1c(C(=O)Nc2cccc3ccccc23)cnn1-c1ccccc1)c1ccco1 ?
ROMK mod: -0.898; MT stabilize HCS: 2.9; b-catenin transl: 1.0; Insulin prom inh: 10.5; HSV augment: inactive

Results for CC(=O)/C(=C/c1ccccc1)C(=O)Nc1ccccc1C ?
ROMK mod: -3.55*; MT stabilize HCS: 3.3; b-catenin transl: -2.1; HSV augment: inactive; ROMK retest: 0.0484*

What do the screens show for `Cc1sc2nc(C3CC3)nc(SCC(=O)N3CCCc4ccccc43)c2c1C`?
ROMK mod: -0.0588; MT stabilize HCS: 4.7; b-catenin transl: 0.3; Insulin prom inh: -22.2; HSV augment: inactive

How did CC(C)CC(C(=O)OCC(=O)Nc1cccc(Cl)c1)N1C(=O)C2CC=CCC2C1=O (stereo unspecified) do in these assays?
MT stabilize HCS: 4.6; b-catenin transl: -2.5; HSV augment: inactive

Results for CCn1cc(-c2n[nH]c(=S)n2-c2ccc(C)cc2Br)c(=O)c2ccc(C)nc21 ?
b-catenin transl: 1.4; HSV augment: inactive

Results for Cc1ccccc1C(=O)NNC(=O)c1ccc(Br)cc1 ?
MT stabilize HCS: 1.7; Insulin prom inh: 14.3; HSV augment: inactive

How did Cc1cc(C(=O)COC(=O)c2nccnc2N)c(C)n1C do in these assays?
ROMK mod: -0.129; MT stabilize HCS: 3.7; b-catenin transl: -1.3; Insulin prom inh: -33.3; HSV augment: inactive

What do the screens show for `Cc1ccc(C(=O)NC(=S)N2CCN(c3ccccc3F)CC2)cc1`?
ROMK mod: 3.42*; MT stabilize HCS: 3.5; Insulin prom inh: -15.4; HSV augment: inactive; ROMK retest: 0.101*

Results for CSc1ccc(/C=C(\C#N)C(=O)NC2CCCCC2C)cc1 (stereo unspecified) ?
ROMK mod: -3.12*; MT stabilize HCS: 3.1; b-catenin transl: -2.9; Insulin prom inh: 7.1; HSV augment: inactive; ROMK retest: 0.0465*

Results for CCOc1ccccc1NC(=O)COC(=O)C(CC(C)C)N1C(=O)C2CC=CCC2C1=O (stereo unspecified) ?
MT stabilize HCS: 6.2; b-catenin transl: 0.2; HSV augment: inactive; ROMK retest: 0.0634*

Results for COc1cc(S(=O)(=O)Nc2ccccc2C)ccc1Cl ?
MT stabilize HCS: 5.4; b-catenin transl: -1.4; Insulin prom inh: 12.1; HSV augment: inactive; ROMK retest: 0.0734

What do the screens show for `COc1ccc(-c2csc(NC(=O)c3ccccc3NS(=O)(=O)c3ccc(F)c(F)c3)n2)cc1`?
ROMK mod: -0.386; MT stabilize HCS: 8.0; b-catenin transl: -3.9; HSV augment: inactive

How did N/C(=N\c1nc2c(c(=O)[nH]1)CCC2)Nc1ccccc1 do in these assays?
MT stabilize HCS: 2.6; b-catenin transl: 0.0; Insulin prom inh: 20.0; HSV augment: inactive

What do the screens show for `COc1cccc(-n2cc(CN(C)Cc3nc(Cc4cccc(F)c4)no3)cn2)c1`?
ROMK mod: -0.831; MT stabilize HCS: 1.3; b-catenin transl: 0.3; HSV augment: inactive

Results for COc1ccc(C2N(C(=O)N3CCOCC3)CCN2S(=O)(=O)c2ccc(C)cc2)cc1 (stereo unspecified) ?
ROMK mod: 1.86*; MT stabilize HCS: 1.6; Insulin prom inh: 22.6; HSV augment: inactive; ROMK retest: 0.0833

Results for COc1cc2c(cc1OC)CN(c1nc(CN3CCCCC3)nc3sc4c(c13)CCCC4)CC2 ?
ROMK mod: -2.58*; MT stabilize HCS: 2.8; Insulin prom inh: 27.0; HSV augment: inactive; ROMK retest: 0.064*

What do the screens show for `COc1cc(C2C(C#N)=C(N)Oc3cc(N(C)C)ccc32)cc2c1OCO2` (stereo unspecified)?
MT stabilize HCS: 14.1*; b-catenin transl: 79.7*; Insulin prom inh: -127.3; ROMK retest: 0.0576*

How did O=C(N/N=C/c1cccc(OCC(=O)N2CCCC2)c1)C(=O)Nc1ccccc1F do in these assays?
ROMK mod: -0.0087; MT stabilize HCS: 3.7; b-catenin transl: -2.9; Insulin prom inh: -12.0; HSV augment: inactive

What do the screens show for `CCCN1CC(O)=C(C#N)C1=O`?
ROMK mod: 1.01; MT stabilize HCS: 0.9; b-catenin transl: -5.7; Insulin prom inh: 12.8; HSV augment: inactive

What do the screens show for `CCCCCCc1ccc(-c2ncc(N)cn2)cc1`?
ROMK mod: -4.26*; MT stabilize HCS: 2.4; b-catenin transl: 4.5; Insulin prom inh: -18.9; HSV augment: inactive; ROMK retest: 0.081

How did CCOc1ccc(NC(=O)N[C@@H](CCSC)C(=O)OC)cc1 do in these assays?
ROMK mod: 2.36*; MT stabilize HCS: 1.9; b-catenin transl: -0.1; Insulin prom inh: 52.8; HSV augment: inactive; ROMK retest: inconclusive

What do the screens show for `COc1cccc(C(c2nnnn2C(C)(C)C)N2CCN(C3CCCCC3)CC2)c1OC` (stereo unspecified)?
ROMK mod: -2.44*; MT stabilize HCS: 4.8; b-catenin transl: -8.3; Insulin prom inh: 21.4; HSV augment: inactive; ROMK retest: inconclusive
